According to ChEMBL document CHEMBL1782029, “Synthesis and biological evaluation of N-substituted benzo[c]phenanthrolines and benzo[c]phenanthrolinones as antiproliferative agents” (Eur J Med Chem, 2011):
Calls of active or inactive are those of the source. The rule behind the calls is not given here.

Key:
HT-29 [1] = assay: Cell cycle arrest in human HT-29 cells at G2/M phase at 0.1 to 2.5 uM after 48 hrs using propidium iodide staining by FACS analysis; assay type: functional, cell-based
Summary of the method: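 Exponentially growing HT-29 colon carcinoma cells (300,000 per well) were plated for 24 h, then exposed to 0.1, 1 or 2.5 µM compound for 48 h. Cells were fixed, stained with propidium iodide and analysed by flow cytometry (FACScan).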

[2] = target: DNA topoisomerase 2-alpha (Homo sapiens) (UniProt P11388); assay: Inhibition of human topoisomerase 2 assessed as formation of linear form of supercoiled pUC19 DNA at 50 uM after 45 mins using ethidium bromide staining by agarose gel analysis
Sequence of DNA topoisomerase 2-alpha (Homo sapiens) (P11388 whole entry, the tested form may be a part): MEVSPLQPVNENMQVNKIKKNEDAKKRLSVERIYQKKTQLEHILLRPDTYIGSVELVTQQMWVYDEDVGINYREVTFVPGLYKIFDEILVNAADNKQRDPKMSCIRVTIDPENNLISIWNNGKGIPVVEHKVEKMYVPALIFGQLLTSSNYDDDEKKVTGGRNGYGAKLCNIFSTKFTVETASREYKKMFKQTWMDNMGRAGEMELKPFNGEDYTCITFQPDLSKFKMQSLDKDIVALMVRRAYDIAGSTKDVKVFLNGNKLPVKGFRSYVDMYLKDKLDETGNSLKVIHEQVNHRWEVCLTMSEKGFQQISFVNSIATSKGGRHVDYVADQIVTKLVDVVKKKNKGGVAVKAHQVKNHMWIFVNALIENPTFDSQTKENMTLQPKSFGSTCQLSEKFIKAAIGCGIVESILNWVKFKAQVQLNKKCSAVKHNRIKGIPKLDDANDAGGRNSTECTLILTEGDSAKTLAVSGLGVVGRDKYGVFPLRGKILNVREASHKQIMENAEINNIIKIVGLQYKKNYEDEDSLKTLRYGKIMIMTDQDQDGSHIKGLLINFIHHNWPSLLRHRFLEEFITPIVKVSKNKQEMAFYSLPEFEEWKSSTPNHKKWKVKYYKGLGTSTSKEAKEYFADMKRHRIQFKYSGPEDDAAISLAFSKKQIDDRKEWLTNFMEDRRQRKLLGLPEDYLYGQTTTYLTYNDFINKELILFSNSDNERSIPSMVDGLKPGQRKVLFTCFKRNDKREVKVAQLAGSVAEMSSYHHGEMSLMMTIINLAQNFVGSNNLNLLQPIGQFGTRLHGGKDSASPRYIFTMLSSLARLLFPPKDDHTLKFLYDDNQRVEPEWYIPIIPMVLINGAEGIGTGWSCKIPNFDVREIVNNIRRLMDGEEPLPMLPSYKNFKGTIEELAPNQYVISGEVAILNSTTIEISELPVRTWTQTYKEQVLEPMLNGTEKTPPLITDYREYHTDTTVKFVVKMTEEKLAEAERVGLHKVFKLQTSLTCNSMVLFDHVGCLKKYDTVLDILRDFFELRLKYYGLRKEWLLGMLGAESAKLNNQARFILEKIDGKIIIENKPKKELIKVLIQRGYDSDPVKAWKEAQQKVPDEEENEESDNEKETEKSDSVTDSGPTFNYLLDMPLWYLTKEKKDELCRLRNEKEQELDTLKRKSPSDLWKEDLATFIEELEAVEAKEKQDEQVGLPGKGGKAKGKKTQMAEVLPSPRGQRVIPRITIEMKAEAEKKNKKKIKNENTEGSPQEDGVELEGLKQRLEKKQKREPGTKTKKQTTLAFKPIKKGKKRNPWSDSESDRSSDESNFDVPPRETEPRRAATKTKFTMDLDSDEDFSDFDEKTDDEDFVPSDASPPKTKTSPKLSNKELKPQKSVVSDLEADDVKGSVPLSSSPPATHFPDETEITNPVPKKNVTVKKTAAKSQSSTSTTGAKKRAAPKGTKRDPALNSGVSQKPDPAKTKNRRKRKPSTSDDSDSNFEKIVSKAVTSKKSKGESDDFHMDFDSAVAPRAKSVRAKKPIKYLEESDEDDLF

Calf thymus DNA [3] = assay: Binding affinity to calf thymus DNA at 20 uM by UV-vis spectrophotometry analysis; assay type: nucleic-acid assay; details: Bos taurus
Nucleic Acid = assay: Binding affinity to 265 bp of 3'-end-radio-labelled DNA fragment at 0.5 to 5 uM treated 15 mins before Dnase 1-mediated digestion by footprinting assay; assay type: nucleic-acid assay
Summary of the method: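 DNase I footprinting. It was equilibrated with compound for 15 min at 37 °C, then digested 3 min with DNase I (0.01 unit/ml) in 20 mM NaCl, 2 mM MgCl2, 2 mM MnCl2, pH 7.3. Samples were lyophilised, denatured at 90 °C and run on an 8% denaturing polyacrylamide gel.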

[4] = target: T1, DNA topoisomerase 1 (Homo sapiens) (UniProt P11387); assay: Inhibition of camptothecin-induced poisoning effect of human topoisomerase 1 assessed as suppression of CPT-induced 117 bp DNA cleavage by SDS-PAGE analysis
T1 sequence (whole entry): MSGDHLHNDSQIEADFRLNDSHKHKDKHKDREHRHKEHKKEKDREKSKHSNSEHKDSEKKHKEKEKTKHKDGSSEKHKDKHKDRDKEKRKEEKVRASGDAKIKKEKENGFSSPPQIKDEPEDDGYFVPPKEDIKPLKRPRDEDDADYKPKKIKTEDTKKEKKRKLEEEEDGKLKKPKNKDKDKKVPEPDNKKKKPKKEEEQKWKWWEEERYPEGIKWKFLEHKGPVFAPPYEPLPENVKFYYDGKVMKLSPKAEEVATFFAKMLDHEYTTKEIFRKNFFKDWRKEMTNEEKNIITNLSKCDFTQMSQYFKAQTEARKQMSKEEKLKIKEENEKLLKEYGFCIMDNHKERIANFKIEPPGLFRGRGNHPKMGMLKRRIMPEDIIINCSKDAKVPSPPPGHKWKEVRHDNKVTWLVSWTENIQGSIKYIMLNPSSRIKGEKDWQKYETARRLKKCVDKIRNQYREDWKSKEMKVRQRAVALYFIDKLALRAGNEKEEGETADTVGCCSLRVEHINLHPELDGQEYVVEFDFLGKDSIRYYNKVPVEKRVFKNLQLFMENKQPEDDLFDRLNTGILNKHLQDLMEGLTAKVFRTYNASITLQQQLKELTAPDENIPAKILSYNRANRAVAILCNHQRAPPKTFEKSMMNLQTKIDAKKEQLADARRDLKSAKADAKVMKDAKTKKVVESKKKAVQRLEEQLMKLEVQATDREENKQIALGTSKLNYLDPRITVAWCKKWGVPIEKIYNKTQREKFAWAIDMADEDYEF

[5] = target: T1, DNA topoisomerase 1 (Homo sapiens); assay: Inhibition of human recombinant topoisomerase 1-mediated relaxation of supercoiled pUC19 DNA assessed as formation of nicked DNA at 0.1 to 5 uM using ethidium bromide staining by agarose gel electrophoresis
Summary of the method: (§1)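 Supercoiled pUC19 plasmid (130 ng) was incubated with 4 units of human recombinant Top1 at 37 °C for 45 min in relaxation buffer (50 mM Tris pH 7.8, 50 mM KCl, 10 mM MgCl2, 1 mM DTT, 1 mM EDTA, 1 mM ATP) with increasing compound concentrations. Products were resolved on 1% agarose at room temperature, 2 h at 120 V, then stained with ethidium bromide and imaged under UV.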

HT-29 [6] = assay: Cytotoxicity against human HT-29 cells after 72 hrs by MTS assay; assay type: functional, cell-based; details: HT-29, 72 h
[7] = target: DNA topoisomerase 2-alpha (Homo sapiens) (UniProt P11388); assay: Inhibition of human topoisomerase 2 assessed as formation of nicked form of supercoiled pUC19 DNA at 50 uM after 45 mins using ethidium bromide staining by agarose gel analysis
[8] = target: T1, DNA topoisomerase 1 (Homo sapiens); assay: Inhibition of human recombinant topoisomerase 1 assessed as cleavage of 117-mer DNA fragment at 20 to 50 uM using ethidium bromide staining by agarose gel electrophoresis analysis
Calf thymus DNA [9] = assay: Binding affinity to calf thymus DNA by circular dichroism analysis; assay type: nucleic-acid assay; details: Bos taurus
[10] = target: T1, DNA topoisomerase 1 (Homo sapiens); assay: Inhibition of human recombinant topoisomerase 1 assessed as cleavage of 117-mer DNA fragment at 0.5 to 5 uM using ethidium bromide staining by agarose gel electrophoresis analysis
[11] = target: T1, DNA topoisomerase 1 (Homo sapiens); assay: Inhibition of human recombinant topoisomerase 1-mediated relaxation of supercoiled pUC19 DNA assessed as formation of nicked DNA at 1 to 50 uM using ethidium bromide staining by agarose gel electrophoresis; summary of the method: as §1

| Structure (SMILES) | inhibition [2] | Activity (Calf thymus DNA [3]) | inhibition (Nucleic Acid) | Top1 relaxation inhibition (qualitative call) [5] | inhibition [7] | inhibition [8] | Activity (Calf thymus DNA [9]) | inhibition [10] | Topoisomerase 1 inhibition (active/inactive) [11] | Activity (HT-29 [1]) | inhibition [4] | IC50 (HT-29 [6]) |
| --- | --- | --- | --- | --- | --- | --- | --- | --- | --- | --- | --- | --- |
| COc1cc2c(=O)n(CCN(C)C)c3c4cccnc4ccc3c2cc1OC |  | Active |  |  |  |  | Active | inactive | Active |  | Dose-dependent effect | 1660 nM |
| CCN(CC)CCn1c(=O)c2cc3c(cc2c2ccc4cnccc4c21)OCO3 | inactive | Active | Active | Active | inactive | inactive | Active |  |  | Active | Dose-dependent effect | 230 nM |
| COc1cc2c(=O)n(CCCN(C)C)c3c4cccnc4ccc3c2cc1OC |  | Active |  |  |  |  | Active |  | Active |  | Dose-dependent effect | 4980 nM |
| CN(C)CCCn1c(=O)c2cc3c(cc2c2ccc4ncccc4c21)OCO3 | inactive | Active | Active | Active | inactive | inactive | Active |  |  | Active | Dose-dependent effect | 230 nM |
| CCN(CC)CCCNc1nc2c3cccnc3ccc2c2cc(OC)c(OC)cc12 | inactive | Active | Active | Active | inactive | inactive | Active |  |  |  | Dose-dependent effect | 5770 nM |
| CCN(CC)CCn1c(=O)c2cc(OC)c(OC)cc2c2ccc3ncccc3c21 |  | Active |  |  |  |  | Active | inactive | Active |  | Dose-dependent effect | 2630 nM |
| CCN(CC)CCn1c(=O)c2cc3c(cc2c2ccc4ncccc4c21)OCO3 | inactive | Active | Active | Active | inactive | inactive | Active |  |  | Active | Dose-dependent effect | 75 nM |
| COc1cc2c[n+](C)c3c4cc5c(cc4ccc3c2cc1OC)OCO5 [NITIDINE CHLORIDE] | inactive | Active |  | Active | inactive |  | Active | inactive |  |  |  | 2750 nM |
| CN(C)CCn1c(=O)c2cc3c(cc2c2ccc4cnccc4c21)OCO3 | inactive | Active | Active | Active | inactive | inactive | Active |  |  | Active | Dose-dependent effect | 78 nM |

Now from value to compound, other results behind:

| inhibition [2] | Activity (Calf thymus DNA [3]) | inhibition (Nucleic Acid) | Top1 relaxation inhibition (qualitative call) [5] | inhibition [7] | inhibition [8] | Activity (Calf thymus DNA [9]) | inhibition [10] | Topoisomerase 1 inhibition (active/inactive) [11] | Structure (SMILES) | Activity (HT-29 [1]) | inhibition [4] | IC50 (HT-29 [6]) |
| --- | --- | --- | --- | --- | --- | --- | --- | --- | --- | --- | --- | --- |
| inactive | Active | Active | Active | inactive | inactive | Active |  |  | CN(C)CCn1c(=O)c2cc3c(cc2c2ccc4ncccc4c21)OCO3 | Active | Dose-dependent effect | 120 nM |
| inactive | Active | Active | Active | inactive | inactive | Active |  |  | CN(C)CCCn1c(=O)c2cc3c(cc2c2ccc4cnccc4c21)OCO3 | Active | Dose-dependent effect | 240 nM |
| inactive | Active | inactive | Active | inactive | inactive | Active |  |  | CCN(CC)CCCNc1nc2c3ccncc3ccc2c2cc(OC)c(OC)cc12 |  | Dose-dependent effect | 5470 nM |
| inactive | Active | Active | Active | inactive | inactive | Active |  |  | COc1cc2c(NCCN(C)C)nc3c4cccnc4ccc3c2cc1OC |  | Dose-dependent effect | 970 nM |
| inactive | Active | Active | Active | inactive | inactive | Active |  |  | CN(C)CCNc1nc2c3cccnc3ccc2c2cc3c(cc12)OCO3 | Active | Dose-dependent effect | 110 nM |
| inactive | Active | Active | Active | inactive | inactive | Active |  |  | COc1cc2c(NCCCN(C)C)nc3c4cccnc4ccc3c2cc1OC |  | Dose-dependent effect | 3330 nM |
| inactive | Active | Active | Active | inactive | inactive | Active |  |  | CN(C)CCNc1nc2c3ccncc3ccc2c2cc3c(cc12)OCO3 | Active | Dose-dependent effect | 70 nM |
|  | Active |  |  |  |  | Active | inactive | Active | COc1cc2c(=O)n(CCCN(C)C)c3c4ccncc4ccc3c2cc1OC |  | Dose-dependent effect | 6110 nM |
| inactive | Active | inactive | Active | inactive | inactive | Active |  |  | COc1cc2c(NCCCN(C)C)nc3c4ccncc4ccc3c2cc1OC |  |  | 3140 nM |
|  | Active |  |  |  |  | Active | inactive | Active | COc1cc2c(=O)n(CCN(C)C)c3c4ccncc4ccc3c2cc1OC |  | Dose-dependent effect | 1420 nM |
| inactive | Active | inactive | Active | inactive | inactive | Active |  |  | CN(C)CCCNc1nc2c3ccncc3ccc2c2cc3c(cc12)OCO3 |  | Dose-dependent effect | 7620 nM |
